Assay results from ChEMBL document CHEMBL3272330, “Synthesis and antimineralocorticoid activities of some 7alpha-cyano and 7alpha-alkoxycarbonylamino steroidal spirolactones” (1976).
Activity calls are given as the source filed them. The rule behind the calls is not given here.

How the values were obtained:
[1] = tested on: Rattus norvegicus; assay: In vivo inhibition of deoxycorticosterone acetate-induced urinary electrolyte effect in sc dosed adrenalectomized rat measured over 4 hrs; format: functional, Urine
Summary of the method: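 Groups of four adrenalectomized rats (150-200 g) were pretreated sc with 12 µg deoxycorticosterone acetate plus 2.5 ml isotonic saline, then dosed subcutaneously with test compound. The assay ran 4 h. MED (mg/rat) is the dose giving 50% inhibition of the DCA-induced increase in urinary Na/K ratio.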

[2] = tested on: Rattus norvegicus; assay: In vivo inhibition of deoxycorticosterone acetate-induced urinary electrolyte effect in ig dosed adrenalectomized rat measured over 4 hrs; format: functional, Urine
Summary of the method: (§1)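 Adrenalectomized rats (150-200 g) in groups of four each received 12 µg deoxycorticosterone acetate and 2.5 ml isotonic saline sc before intragastric test compound, with 2.4 mg/rat as the standard level. Urine was collected over 4 h. The value is the median effective dose (mg/rat) giving 50% inhibition of the DCA-induced rise in urinary Na/K ratio.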

[3] = tested on: Rattus norvegicus; assay: In vivo inhibition of deoxycorticosterone acetate-induced urinary electrolyte effect in po dosed adrenalectomized rat measured over 4 hrs; format: functional, organism-based; settings: Urine; summary of the method: as §1

| SMILES | MED50 [1] [mg] | MED50 [2] [mg] | inhibition [3] |
| --- | --- | --- | --- |
| C[C@]12CCC(=O)C=C1C[C@@H](C#N)[C@@H]1[C@@H]2CC[C@@]2(C)[C@H]1CC[C@@]21CCC(=O)O1 | 0.39 | >2.4 | – |
| C[C@]12CCC(=O)C=C1C[C@@H](N=C=O)[C@@H]1[C@@H]2CC[C@@]2(C)[C@H]1CC[C@@]21CCC(=O)O1 | >2.4 | >2.4 | – |
| C[C@]12C=CC(=O)C=C1C[C@@H](C#N)[C@@H]1[C@@H]2CC[C@@]2(C)[C@H]1CC[C@@]21CCC(=O)O1 | 2.3 | >2.4 | inactive |
| COC(=O)N[C@@H]1CC2=CC(=O)CC[C@]2(C)[C@H]2CC[C@@]3(C)[C@@H](CC[C@@]34CCC(=O)O4)[C@H]12 | 0.79 | 2 | – |
| CCOC(=O)N[C@@H]1CC2=CC(=O)CC[C@]2(C)[C@H]2CC[C@@]3(C)[C@@H](CC[C@@]34CCC(=O)O4)[C@H]12 | >2.4 | >2.4 | – |
| C[C@]12CC[C@H]3[C@@H]([C@H](C#N)CC4=CC(=O)CC[C@@H]43)[C@@H]1CC[C@@]21CCC(=O)O1 | 1.3 | >2.4 | – |
| C[C@]12CCC(=O)C=C1C[C@@H](C#N)[C@@H]1[C@@H]2CC[C@@]2(C)[C@H]1CC[C@@]2(O)CCC(=O)[O-].[K+] | – | 2.3 | inactive |
